Laboratory results published in ChEMBL document CHEMBL3861962 (Eur J Med Chem, 2016).

Columns and labels:
[1] = target: T1, Endothelin-1 receptor (Homo sapiens) (UniProt P25101); assay: Agonist activity at ETA receptor in human SKNMC cells assessed as induction of Ca2+ mobilization at 10 nM by fluorimetric method relative to control; assay type: functional, cell-based; conditions: SK-N-MC
T1 sequence (whole entry): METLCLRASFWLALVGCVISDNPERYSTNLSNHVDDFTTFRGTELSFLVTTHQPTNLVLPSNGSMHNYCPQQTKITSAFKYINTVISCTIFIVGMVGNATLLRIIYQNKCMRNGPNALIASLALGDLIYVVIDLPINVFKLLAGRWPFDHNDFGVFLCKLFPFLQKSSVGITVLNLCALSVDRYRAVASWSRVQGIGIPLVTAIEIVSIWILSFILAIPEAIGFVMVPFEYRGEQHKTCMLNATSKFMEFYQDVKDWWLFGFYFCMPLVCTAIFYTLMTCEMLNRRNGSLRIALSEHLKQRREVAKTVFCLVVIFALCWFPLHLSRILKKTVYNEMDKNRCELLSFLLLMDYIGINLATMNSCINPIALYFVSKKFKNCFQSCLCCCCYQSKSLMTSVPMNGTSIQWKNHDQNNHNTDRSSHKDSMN
Outline: (§1)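 ETA functional assay run by Cerep in human neuroblastoma SK-N-MC cells at 22 °C with fluorimetric read-out. Test solutions were 1, 10, 100 and 1000 nM. Agonist response is given as % of the control response to 100 nM endothelin-1. For antagonist mode, inhibition is given as % of the control endothelin-1 agonist response, with BQ-123 as reference antagonist.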

[2] = target: T2, Endothelin receptor type B (Homo sapiens) (UniProt P24530); assay: Agonist activity at human recombinant ETB receptor expressed in CHOK1 cells assessed as induction of Ca2+ mobilization at 1 nM by fluorimetric method relative to control; assay type: functional, cell-based; conditions: CHO-K1
T2 sequence (whole entry): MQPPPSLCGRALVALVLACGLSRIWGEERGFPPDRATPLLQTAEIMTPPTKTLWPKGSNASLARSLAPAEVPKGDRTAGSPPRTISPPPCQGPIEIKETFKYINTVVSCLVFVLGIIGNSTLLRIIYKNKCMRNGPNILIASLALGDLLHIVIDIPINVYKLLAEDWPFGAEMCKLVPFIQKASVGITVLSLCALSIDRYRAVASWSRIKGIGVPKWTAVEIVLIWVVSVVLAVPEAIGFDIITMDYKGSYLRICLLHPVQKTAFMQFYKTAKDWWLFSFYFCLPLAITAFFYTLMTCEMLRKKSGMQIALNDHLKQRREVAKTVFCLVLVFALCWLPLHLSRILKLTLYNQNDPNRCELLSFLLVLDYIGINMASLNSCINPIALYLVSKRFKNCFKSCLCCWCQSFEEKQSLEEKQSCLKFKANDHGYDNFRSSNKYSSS
Outline: as §1, with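 “ETB” for “ETA”, “recombinant CHO-k1” for “neuroblastoma SK-N-MC”, “BQ-788” for “BQ-123”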

[3] = target: T2, Endothelin receptor type B (Homo sapiens); assay: Agonist activity at human recombinant ETB receptor expressed in CHOK1 cells assessed as induction of Ca2+ mobilization at 100 nM by fluorimetric method relative to control; assay type: functional, cell-based; conditions: CHO-K1
Outline: as §1, with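 “ETB” for “ETA”, “recombinant CHO-k1” for “neuroblastoma SK-N-MC”, “BQ-788” for “BQ-123”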

[4] = target: T2, Endothelin receptor type B (Homo sapiens); assay: Antagonist activity at human recombinant ETB expressed in CHOK1 cells assessed as inhibition of endothelin-1-mediated Ca2+ mobilization at 10 nM by fluorimetric method relative to control; assay type: functional, cell-based; conditions: CHO-K1
Outline: as §1, with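 “ETB” for “ETA”, “recombinant CHO-k1” for “neuroblastoma SK-N-MC”, “BQ-788” for “BQ-123”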

Endothelin-1 receptor = target: T3, Endothelin-1 receptor (Homo sapiens, UniProt P25101); assay: Antagonist activity at ETA receptor in human SKNMC cells assessed as inhibition of endothelin-1-induced Ca2+ mobilization by fluorimetric method
T3 sequence (P25101 whole entry): T1 sequence (whole entry)

[5] = target: T2, Endothelin receptor type B (Homo sapiens); assay: Antagonist activity at human recombinant ETB expressed in CHOK1 cells assessed as inhibition of endothelin-1-mediated Ca2+ mobilization at 1 nM by fluorimetric method relative to control; assay type: functional, cell-based; conditions: CHO-K1
Outline: as §1, with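 “ETB” for “ETA”, “recombinant CHO-k1” for “neuroblastoma SK-N-MC”, “BQ-788” for “BQ-123”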

[6] = target: T1, Endothelin-1 receptor (Homo sapiens); assay: Antagonist activity at ETA receptor in human SKNMC cells assessed as inhibition of endothelin-1-mediated Ca2+ mobilization at 1 nM by fluorimetric method relative to control; assay type: functional, cell-based; conditions: SK-N-MC; outline: as §1
[7] = target: T1, Endothelin-1 receptor (Homo sapiens); assay: Antagonist activity at ETA receptor in human SKNMC cells assessed as inhibition of endothelin-1-mediated Ca2+ mobilization at 100 nM by fluorimetric method relative to control; assay type: functional, cell-based; conditions: SK-N-MC; outline: as §1
Cytochrome P450 2C9 = Cytochrome P450 2C9 (Homo sapiens, UniProt P11712); assay: Drug metabolism assessed as human recombinant CYP2C9-mediated metabolite formation by measuring parent compound remaining at 5 uM in presence of NADPH after 30 mins by LC-MS/MS analysis; assay type: ADME; conditions: recombinant enzyme, 0.5 h
Outline: (§2)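 Substrate at 5 μM final in 100 mM potassium phosphate, pH 7.4, incubated with human liver microsomes or baculovirus-expressed recombinant CYP3A4, 2D6 or 2C9. Reaction started with 1 mM NADPH and run 0, 15 and 30 min at 37 °C. Stopped with ice-cold acetonitrile containing labetalol internal standard, then centrifuged. Supernatant analysed by LC-MS/MS on a C18 column at 40 °C. Blank was enzyme without substrate.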

[8] = Metabolic stability in human liver microsomes assessed as parent compound remaining at 5 uM in presence of NADPH after 30 mins by LC-MS/MS analysis; assay type: ADME; conditions: read-out: Stability
Outline: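 Pooled human liver microsomes in 100 mM potassium phosphate, pH 7.4, with test compound at 5 μM final. Reaction started with 1 mM NADPH (final) and run at 37 °C in a shaking water bath for 0, 15 and 30 min. Stopped with an equal volume of ice-cold acetonitrile containing 0.6 μM labetalol as internal standard. Protein was spun out and the supernatant analysed by LC-MS/MS. Blank had no compound.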

[9] = target: T2, Endothelin receptor type B (Homo sapiens); assay: Agonist activity at human recombinant ETB receptor expressed in CHOK1 cells assessed as induction of Ca2+ mobilization at 10 nM by fluorimetric method relative to control; assay type: functional, cell-based; conditions: CHO-K1
Outline: as §1, with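 “ETB” for “ETA”, “recombinant CHO-k1” for “neuroblastoma SK-N-MC”, “BQ-788” for “BQ-123”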

[10] = target: T2, Endothelin receptor type B (Homo sapiens); assay: Antagonist activity at human recombinant ETB expressed in CHOK1 cells assessed as inhibition of endothelin-1-mediated Ca2+ mobilization at 100 nM by fluorimetric method relative to control; assay type: functional, cell-based; conditions: CHO-K1
Outline: as §1, with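 “ETB” for “ETA”, “recombinant CHO-k1” for “neuroblastoma SK-N-MC”, “BQ-788” for “BQ-123”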

[11] = Retention time of the compound; assay type: physicochemical
[12] = target: T1, Endothelin-1 receptor (Homo sapiens); assay: Agonist activity at ETA receptor in human SKNMC cells assessed as induction of Ca2+ mobilization at 1 nM by fluorimetric method relative to control; assay type: functional, cell-based; conditions: SK-N-MC; outline: as §1
Cytochrome P450 3A4 = Cytochrome P450 3A4 (Homo sapiens, UniProt P08684); assay: Drug metabolism assessed as human recombinant CYP3A4-mediated metabolite formation by measuring parent compound remaining at 5 uM in presence of NADPH after 30 mins by LC-MS/MS analysis; assay type: ADME; conditions: recombinant enzyme, 0.5 h; outline: as §2
[13] = Cytotoxicity against CHOK1 cells assessed as decrease in cell viability after 24 hrs by MTT assay; assay type: toxicity, cell-based, Cricetulus griseus; conditions: Chinese hamster, CHO-K1 cells
Outline: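 CHO-k1 cells grown in phenol-red-free DMEM/F-12 with 10% FBS, seeded at 20,000 cells/well and allowed to attach overnight. Exposure was 24 h to 0.1–200 μM, with DMSO as vehicle control. MTT at 1 mg/mL for 3 h at 37 °C, formazan dissolved in DMSO, absorbance read at 570 nm. Data given as % OD of vehicle control; IC50 taken from dose–response curve fits.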

Sequence of Cytochrome P450 3A4 (P08684 whole entry): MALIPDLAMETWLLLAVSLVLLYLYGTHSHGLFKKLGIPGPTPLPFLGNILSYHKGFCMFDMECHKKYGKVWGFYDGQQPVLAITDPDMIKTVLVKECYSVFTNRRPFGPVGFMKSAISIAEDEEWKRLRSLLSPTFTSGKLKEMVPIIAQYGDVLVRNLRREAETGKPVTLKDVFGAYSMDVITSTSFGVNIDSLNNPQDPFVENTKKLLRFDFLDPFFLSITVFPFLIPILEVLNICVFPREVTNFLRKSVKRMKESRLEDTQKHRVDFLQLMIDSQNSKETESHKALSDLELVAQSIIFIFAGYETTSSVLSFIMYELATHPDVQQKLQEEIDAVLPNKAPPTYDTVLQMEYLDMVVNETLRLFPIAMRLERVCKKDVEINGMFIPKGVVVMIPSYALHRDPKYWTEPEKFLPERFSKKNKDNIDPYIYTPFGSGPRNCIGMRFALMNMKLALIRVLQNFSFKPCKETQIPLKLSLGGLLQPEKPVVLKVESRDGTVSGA
Sequence of Cytochrome P450 2C9 (P11712 whole entry): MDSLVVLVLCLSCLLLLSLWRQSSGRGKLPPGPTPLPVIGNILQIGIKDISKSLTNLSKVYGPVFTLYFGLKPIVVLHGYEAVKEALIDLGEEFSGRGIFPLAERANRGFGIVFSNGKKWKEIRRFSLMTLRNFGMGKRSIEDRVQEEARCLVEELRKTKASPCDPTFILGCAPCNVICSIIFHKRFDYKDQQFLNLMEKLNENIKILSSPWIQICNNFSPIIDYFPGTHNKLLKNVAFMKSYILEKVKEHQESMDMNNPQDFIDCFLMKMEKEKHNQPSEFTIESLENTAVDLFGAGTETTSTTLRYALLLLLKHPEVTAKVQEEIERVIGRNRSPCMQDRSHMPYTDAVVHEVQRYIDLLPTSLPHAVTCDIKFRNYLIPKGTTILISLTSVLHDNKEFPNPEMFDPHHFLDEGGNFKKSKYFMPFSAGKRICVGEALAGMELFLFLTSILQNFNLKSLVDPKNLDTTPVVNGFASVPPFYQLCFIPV

| Compound | Activity [1] | Activity [2] | Activity [3] | inhibition [4] | IC50 (Endothelin-1 receptor) | inhibition [5] | inhibition [6] | inhibition [7] | Stability (Cytochrome P450 2C9) | remaining at 0.5 h, 5 µM [8] | Activity [9] | inhibition [10] | Retention_time [11] | Activity [12] | Stability (Cytochrome P450 3A4) | IC50 at 24 h [13] |
| --- | --- | --- | --- | --- | --- | --- | --- | --- | --- | --- | --- | --- | --- | --- | --- | --- |
| COc1ccccc1Oc1c(NS(=O)(=O)c2ccc(C(F)(C(F)(F)F)C(F)(F)F)cc2)nc(-c2ncccn2)nc1OCCO | -1% | 0% | -1% | 16% | 0.0754 µM | -5% | -5% | 55% | 100% | 99% | -1% | 8% | 5.6 min | 0% | 16.3% | 159 µM |
| COc1ccccc1Oc1c(NS(=O)(=O)c2ccc(C(OC)(C(F)(F)F)C(F)(F)F)cc2)nc(-c2ncccn2)nc1OCCO | 0% | 0% | 0% | 5% | 693 µM | 4% | -1% | 26% | 100% | 73.9% | 0% | 11% | 5.48 min | 0% | 19.2% | 153 µM |
